# In ChEMBL document CHEMBL3763115, “Silibinin derivatives as anti-prostate cancer agents: Synthesis and cell-based evaluations” (Eur J Med Chem, 2016):
# Experiments:
# [1] = Antiproliferative activity against human PC3 cells assessed as reduction in cell viability after 3 days by WST-1 cell proliferation assay; type: functional, cell-based; conditions: PC-3, 72 h
# In short: (§1)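 Cells from ATCC; PC-3 and LNCaP grown in RPMI-1640, DU145 in EMEM, each with 10% FBS and 1% penicillin/streptomycin, 37 °C, 5% CO2. 3,200 cells per well, treated at 5 concentrations for 3 days with 0.25% DMSO as vehicle control. WST-1 reagent added, 3 h at 37 °C, absorbance read at 430 nm. IC50 from linear fit of at least five doses, mean of at least triplicates.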
# PC-3 [2] = experiment: Induction of apoptosis in human PC3 cells assessed as viable cells at 30 uM after 16 hrs by F2N12S/Sytox A advanced staining based flow cytometry (reference value: 86%); type: functional; conditions: PC-3, 16 h, read-out: Activity
# [3] = Cell cycle arrest in human PC3 cells assessed as accumulation at M phase at 20 uM after 30 hrs by propidium iodide staining based flow cytometry (reference value: 5%); type: functional; conditions: PC-3
# In short: (§2)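 PC-3 cells (RPMI-1640, 10% FBS), 200,000 per well, allowed 3 h to attach, then exposed to compound with DMSO as vehicle control. Attached and floating cells collected at 24 and 30 h, fixed in cold 80% ethanol for 30 min at 4 °C, treated with RNase for 30 min at 37 °C, and stained with propidium iodide. DNA content read by flow cytometry within 0.5–1 h.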
# PC-3 [4] = experiment: Induction of apoptosis in human PC3 cells assessed as apoptotic cells at 30 uM after 16 hrs by F2N12S/Sytox A advanced staining based flow cytometry (reference value: 3%); type: functional
# PC-3 [5] = experiment: Induction of apoptosis in human PC3 cells after 16 hrs by F2N12S/Sytox A advanced staining based flow cytometry; type: functional, cell-based
# PC-3 [6] = experiment: Induction of apoptosis in human PC3 cells assessed as apoptotic cells at 10 uM after 16 hrs by F2N12S/Sytox A advanced staining based flow cytometry (reference value: 3%); type: functional
# [7] = Cell cycle arrest in human PC3 cells assessed as accumulation at G0/G1 phase at 20 uM after 24 hrs by propidium iodide staining based flow cytometry (reference value: 49%); type: functional; conditions: PC-3; in short: as §2
# PC-3 [8] = experiment: Induction of apoptosis in human PC3 cells assessed as necrotic cells at 40 uM after 16 hrs by F2N12S/Sytox A advanced staining based flow cytometry (reference value: 11%); type: functional
# PC-3 [9] = experiment: Induction of apoptosis in human PC3 cells assessed as apoptotic cells at 20 uM after 16 hrs by F2N12S/Sytox A advanced staining based flow cytometry (reference value: 3%); type: functional
# PC-3 [10] = experiment: Induction of apoptosis in human PC3 cells assessed as apoptotic cells at 50 uM after 16 hrs by F2N12S/Sytox A advanced staining based flow cytometry (reference value: 3%); type: functional
# [11] = Potency index, ratio of silibinin IC50 to compound IC50 for antiproliferative activity against human PC3 cells; type: functional, PC-3
# In short: (§3)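 Ratio of silibinin IC50 to derivative IC50. Both come from the 3-day WST-1 assay run in parallel (5 doses, absorbance at 430 nm, IC50 from linear fit, at least triplicates).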
# [12] = Cell cycle arrest in human PC3 cells assessed as accumulation at G0/G1 phase at 20 uM after 30 hrs by propidium iodide staining based flow cytometry (reference value: 55%); type: functional; conditions: PC-3; in short: as §2
# [13] = Antiproliferative activity against human DU145 cells assessed as reduction in cell viability after 3 days by WST-1 cell proliferation assay; type: functional, cell-based; conditions: DU-145, 72 h; in short: as §1
# PC-3 [14] = experiment: Induction of apoptosis in human PC3 cells assessed as necrotic cells at 50 uM after 16 hrs by F2N12S/Sytox A advanced staining based flow cytometry (reference value: 11%); type: functional
# PC-3 [15] = experiment: Induction of apoptosis in human PC3 cells assessed as apoptotic cells at 40 uM after 16 hrs by F2N12S/Sytox A advanced staining based flow cytometry (reference value: 3%); type: functional
# [16] = Cell cycle arrest in human PC3 cells assessed as accumulation at S phase at 20 uM after 24 hrs by propidium iodide staining based flow cytometry (reference value: 8%); type: functional; conditions: PC-3; in short: as §2
# PC-3 [17] = experiment: Induction of apoptosis in human PC3 cells assessed as necrotic cells at 20 uM after 16 hrs by F2N12S/Sytox A advanced staining based flow cytometry (reference value: 11%); type: functional
# [18] = Cell cycle arrest in human PC3 cells assessed as accumulation at G2 phase at 20 uM after 30 hrs by propidium iodide staining based flow cytometry (reference value: 30%); type: functional; conditions: PC-3; in short: as §2
# LNCaP [19] = experiment: Potency index, ratio of silibinin IC50 to compound IC50 for antiproliferative activity against human LNCAP cells; type: functional; in short: as §3
# [20] = Cell cycle arrest in human PC3 cells assessed as accumulation at G2 phase at 20 uM after 24 hrs by propidium iodide staining based flow cytometry (reference value: 34%); type: functional; conditions: PC-3; in short: as §2
# [21] = Potency index, ratio of silibinin IC50 to compound IC50 for antiproliferative activity against human DU145 cells; type: functional, DU-145; in short: as §3
# PC-3 [22] = experiment: Induction of apoptosis in human PC3 cells assessed as viable cells at 20 uM after 16 hrs by F2N12S/Sytox A advanced staining based flow cytometry (reference value: 86%); type: functional; conditions: PC-3, 16 h, read-out: Activity
# [23] = Cell cycle arrest in human PC3 cells assessed as accumulation at M phase at 20 uM after 24 hrs by propidium iodide staining based flow cytometry (reference value: 8%); type: functional; conditions: PC-3; in short: as §2
# LNCaP [24] = experiment: Antiproliferative activity against human LNCAP cells assessed as reduction in cell viability after 3 days by WST-1 cell proliferation assay; type: functional, cell-based; conditions: 72 h; in short: as §1
# PC-3 [25] = experiment: Induction of apoptosis in human PC3 cells assessed as necrotic cells at 10 uM after 16 hrs by F2N12S/Sytox A advanced staining based flow cytometry (reference value: 11%); type: functional
# PC-3 [26] = experiment: Induction of apoptosis in human PC3 cells assessed as necrotic cells at 30 uM after 16 hrs by F2N12S/Sytox A advanced staining based flow cytometry (reference value: 11%); type: functional
# PC-3 [27] = experiment: Induction of apoptosis in human PC3 cells assessed as viable cells at 50 uM after 16 hrs by F2N12S/Sytox A advanced staining based flow cytometry (reference value: 86%); type: functional; conditions: PC-3, 16 h, read-out: Activity
# [28] = Cell cycle arrest in human PC3 cells assessed as accumulation at S phase at 20 uM after 30 hrs by propidium iodide staining based flow cytometry (reference value: 5%); type: functional; conditions: PC-3; in short: as §2
# PC-3 [29] = experiment: Induction of apoptosis in human PC3 cells assessed as viable cells at 40 uM after 16 hrs by F2N12S/Sytox A advanced staining based flow cytometry (reference value: 86%); type: functional; conditions: PC-3, 16 h, read-out: Activity
# PC-3 [30] = experiment: Induction of apoptosis in human PC3 cells assessed as viable cells at 10 uM after 16 hrs by F2N12S/Sytox A advanced staining based flow cytometry (reference value: 86%); type: functional; conditions: PC-3, 16 h, read-out: Activity
compound,measurement,setting,value
CCOc1cc(O)c2c(=O)c(O)c(-c3ccc4c(c3)OC(c3ccc(O)c(OC)c3)C(CO)O4)oc2c1 (stereo not given),IC50,[1],3.25 µM
same,viability at 30 µM,PC-3 [2],11%
same,Activity,[3],6%
same,Activity,PC-3 [4],68%
same,Activity,PC-3 [5],Dose-dependent effect
same,Activity,PC-3 [6],9%
same,Activity,[7],62%
same,Activity,PC-3 [8],25%
same,Activity,PC-3 [9],38%
same,Activity,PC-3 [10],66%
same,Ratio IC50,[11],22
same,Activity,[12],61%
same,IC50,[13],7.59 µM
same,Activity,PC-3 [14],27%
same,Activity,PC-3 [15],71%
same,Activity,[16],7%
same,Activity,PC-3 [17],13%
same,Activity,[18],25%
same,Ratio IC50,LNCaP [19],17
same,Activity,[20],23%
same,Ratio IC50,[21],12
same,viability at 20 µM,PC-3 [22],49%
same,Activity,[23],7%
same,IC50,LNCaP [24],2.58 µM
same,Activity,PC-3 [25],7%
same,Activity,PC-3 [26],25%
same,viability at 50 µM,PC-3 [27],7%
same,Activity,[28],6%
same,viability at 40 µM,PC-3 [29],4%
same,viability at 10 µM,PC-3 [30],84%
